Test results as given in ChEMBL document CHEMBL1138348, “A p-[18F]fluoroethoxyphenyl bicyclic nucleoside analogue as a potential positron emission tomography imaging agent for varicella-zoster virus thymidine kinase gene expression” (J Med Chem, 2007).
Blank lines part the entries; values can stand above or below the molecule they belong to.

Tests used:
Blood [1] = test: Drug uptake in mouse blood assessed as radioactivity at 11.5 MBq after 30 mins; type: ADME, tissue-based; conditions: 0.5 h
Procedure, shortened: (§1)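 About 11.5 MBq of 18F tracer injected iv into mice. Decapitation at 2, 10 or 30 min, n=2 per time point. Blood collected into K2EDTA tubes, weighed and gamma counted. Plasma separated by centrifugation (1837g, 10 min) and counted. Values given as %ID/g normalised to sample weight and injected dose; plasma/whole-blood ratio also derived.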

Plasma [2] = test: Metabolic stability in mouse plasma assessed as radioactivity after 30 mins; type: ADME, cell-free; conditions: 0.5 h
Procedure, shortened: (§2)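 Plasma taken 2, 10 or 30 min after iv 18F tracer in normal mice (n=2 per time point), and urine collected at 60 min by manual bladder voiding. Samples spiked with authentic non-radioactive compound and applied without pretreatment to an Oasis HLB column in-line with a C18 RP-HPLC column. Eluate collected as 1 mL fractions and gamma counted. Result given as intact tracer as % of recovered radioactivity.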

[3] = Metabolic stability in mouse urine assessed as radioactivity after 1 hr; type: ADME, tissue-based; procedure, shortened: as §2
Kidney [4] = test: Biodistribution in NMRI mouse kidney assessed as radioactivity after 60 mins; type: ADME, organism-based; conditions: in vivo, 1 h
Procedure, shortened: (§3)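 Male NMRI mice (37–43 g) given 0.1 mL HPLC-purified tracer (diluted in water for injection, EtOH <5%; 37 MBq/mL for 11C tracer, 3.7 MBq/mL for 18F tracer) via tail vein under ketamine/xylazine ip anaesthesia. Decapitation at 2 or 60 min, n=3 per time point. Organs dissected, weighed, gamma counted. Results given as %ID (cpm organ/total cpm recovered) or SUV. Blood mass taken as 7% of body mass. Mean ± SD.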

Stomach [5] = test: Biodistribution in NMRI mouse stomach assessed as radioactivity after 60 mins; type: ADME, organism-based; conditions: in vivo, 1 h; procedure, shortened: as §3
Blood [6] = test: Biodistribution in NMRI mouse blood assessed as radioactivity after 60 mins; type: ADME, organism-based; conditions: in vivo, 1 h; procedure, shortened: as §3
Stomach [7] = test: Biodistribution in NMRI mouse stomach assessed as radioactivity after 2 mins; type: ADME, organism-based; conditions: in vivo; procedure, shortened: as §3
Blood [8] = test: Biodistribution in NMRI mouse blood assessed as radioactivity after 2 mins; type: ADME, organism-based; conditions: in vivo; procedure, shortened: as §3
Intestine [9] = test: Biodistribution in NMRI mouse intestine assessed as radioactivity after 60 mins; type: ADME, organism-based; conditions: in vivo, 1 h; procedure, shortened: as §3
[10] = Partition coefficient, log P in 1-octanol and phosphate buffer at pH 7.4; type: physicochemical; conditions: 1-octanol/phosphate buffer
Procedure, shortened: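 HPLC-isolated tracer (about 550 kBq 11C or 185 kBq 18F) partitioned between 1-octanol and 0.025 M phosphate buffer pH 7.4 (2 mL each). Vortexed 2 min at room temperature, centrifuged 1837 g for 5 min. Aliquots of both phases weighed and gamma counted. P calculated as the cpm/mL ratio after density correction; n=6.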

Liver [11] = test: Biodistribution in NMRI mouse liver assessed as radioactivity after 2 mins; type: ADME, organism-based; conditions: in vivo; procedure, shortened: as §3
Mus musculus [12] = species on record: Mus musculus; test: Biodistribution in NMRI mouse urine assessed as radioactivity after 60 mins; type: ADME, organism-based; conditions: in vivo, 1 h; procedure, shortened: as §3
Mus musculus [13] = species on record: Mus musculus; test: Biodistribution in NMRI mouse urine assessed as radioactivity after 2 mins; type: ADME, organism-based; conditions: in vivo; procedure, shortened: as §3
Mus musculus [14] = species on record: Mus musculus; test: Biodistribution in NMRI mouse carcass assessed as radioactivity after 60 mins; type: ADME, organism-based; conditions: in vivo, 1 h; procedure, shortened: as §3
Mus musculus [15] = species on record: Mus musculus; test: Biodistribution in NMRI mouse spleen + pancreas assessed as radioactivity after 2 mins; type: ADME, organism-based; conditions: in vivo; procedure, shortened: as §3
Plasma [16] = test: Metabolic stability in mouse plasma assessed as radioactivity after 10 mins; type: ADME, cell-free; procedure, shortened: as §2
Lung [17] = test: Biodistribution in NMRI mouse lungs assessed as radioactivity after 2 mins; type: ADME, organism-based; conditions: in vivo; procedure, shortened: as §3
[18] = Drug uptake in LV-VZVTK-IP transduced 293T cells assessed as radioactivity at 185 kBq after 3 hrs; type: ADME, cell-based; conditions: human, hek-293t
Procedure, shortened: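 293T cells stably transduced with lentivirus carrying VZV-tk-IRES-pac (kept in 1 µg/mL puromycin), alongside untransduced control 293T cells. Plated in triplicate at 200 000 cells/well. After 24 h, fresh medium with HPLC-purified tracer added: 1.1 MBq (11C tracer, 0.5 h) or 185 kBq (18F tracer, 3 h), 37 °C. Cells washed with ice-cold PBS and lysed. Gamma counting. Uptake given as % of total radioactivity per mg protein (Bio-Rad assay).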

Muscle tissue [19] = test: Drug uptake in mouse muscle assessed as radioactivity at 11.5 MBq after 2 mins; type: ADME, tissue-based; conditions: in vivo
Procedure, shortened: (§4)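 Normal mice given 11.5 MBq of 18F tracer. Killed at 2, 10 or 30 min, two animals per time point. Left and right femur and muscle collected, weighed and gamma counted. Uptake given as %ID/g.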

Nucleic Acid [20] = test: Ratio of drug level in femur bone to blood in mouse assessed as radioactivity at 11.5 MBq, iv after 30 mins; type: ADME, organism-based; conditions: other tissue, 0.5 h
Procedure, shortened: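 Normal mice injected with 11.5 MBq of the [18F] tracer and killed at 2, 10 or 30 min pi (two animals per time). Left and right femurs were collected, weighed and gamma-counted, and uptake was expressed as %ID/g. Blood %ID/g was reported at the same time points.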

Muscle tissue [21] = test: Drug uptake in mouse muscle assessed as radioactivity at 11.5 MBq after 30 mins; type: ADME, tissue-based; conditions: in vivo, 0.5 h; procedure, shortened: as §4
Liver [22] = test: Biodistribution in NMRI mouse liver assessed as radioactivity after 60 mins; type: ADME, organism-based; conditions: in vivo, 1 h; procedure, shortened: as §3
Brain [23] = test: Biodistribution in NMRI mouse brain assessed as radioactivity after 2 mins; type: ADME, organism-based; conditions: in vivo; procedure, shortened: as §3
Heart [24] = test: Biodistribution in NMRI mouse heart assessed as radioactivity after 2 mins; type: ADME, organism-based; conditions: in vivo; procedure, shortened: as §3
Intestine [25] = test: Biodistribution in NMRI mouse intestine assessed as radioactivity after 2 mins; type: ADME, organism-based; conditions: in vivo; procedure, shortened: as §3
Lung [26] = test: Biodistribution in NMRI mouse lungs assessed as radioactivity after 60 mins; type: ADME, organism-based; conditions: in vivo, 1 h; procedure, shortened: as §3
Nucleic Acid [27] = test: Ratio of drug level in plasma to whole blood in mouse assessed as radioactivity at 11.5 MBq, iv after 30 mins; type: ADME, organism-based; conditions: in vivo, 0.5 h
Procedure, shortened: (§5)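 Normal mice given about 11.5 MBq of the [18F] tracer iv, killed by decapitation at 2, 10 or 30 min pi (n = 2 per time). Blood was collected into a K2EDTA tube, weighed and gamma-counted, then centrifuged at 1837g for 10 min. Plasma was weighed and counted. Counts were normalised to sample weight and injected dose as %ID/g, and plasma %ID/g was divided by whole-blood %ID/g.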

Blood [28] = test: Drug uptake in mouse blood assessed as radioactivity at 11.5 MBq after 10 mins; type: ADME, tissue-based; procedure, shortened: as §1
Heart [29] = test: Biodistribution in NMRI mouse heart assessed as radioactivity after 60 mins; type: ADME, organism-based; conditions: in vivo, 1 h; procedure, shortened: as §3
Femur [30] = test: Drug uptake in mouse femur bone assessed as radioactivity at 11.5 MBq after 2 mins; type: ADME, tissue-based; conditions: in vivo; procedure, shortened: as §4
Femur [31] = test: Drug uptake in mouse femur bone assessed as radioactivity at 11.5 MBq after 30 mins; type: ADME, tissue-based; conditions: in vivo, 0.5 h; procedure, shortened: as §4
Nucleic Acid [32] = test: Ratio of drug level in plasma to whole blood in mouse assessed as radioactivity at 11.5 MBq, iv after 10 mins; type: ADME, organism-based; conditions: in vivo; procedure, shortened: as §5
Kidney [33] = test: Biodistribution in NMRI mouse kidney assessed as radioactivity after 2 mins; type: ADME, organism-based; conditions: in vivo; procedure, shortened: as §3
Blood [34] = test: Drug uptake in mouse blood assessed as radioactivity at 11.5 MBq after 2 mins; type: ADME, tissue-based; procedure, shortened: as §1
Femur [35] = test: Drug uptake in mouse femur bone assessed as radioactivity at 11.5 MBq after 10 mins; type: ADME, tissue-based; conditions: in vivo; procedure, shortened: as §4
Mus musculus [36] = species on record: Mus musculus; test: Biodistribution in NMRI mouse spleen + pancreas assessed as radioactivity after 60 mins; type: ADME, organism-based; conditions: in vivo, 1 h; procedure, shortened: as §3
Brain [37] = test: Biodistribution in NMRI mouse brain assessed as radioactivity after 60 mins; type: ADME, organism-based; conditions: in vivo, 1 h; procedure, shortened: as §3
Nucleic Acid [38] = test: Ratio of drug level in plasma to whole blood in mouse assessed as radioactivity at 11.5 MBq, iv after 2 mins; type: ADME, organism-based; conditions: in vivo; procedure, shortened: as §5
Mus musculus [39] = species on record: Mus musculus; test: Biodistribution in NMRI mouse carcass assessed as radioactivity after 2 mins; type: ADME, organism-based; conditions: in vivo; procedure, shortened: as §3
Plasma [40] = test: Metabolic stability in mouse plasma assessed as radioactivity after 2 mins; type: ADME, cell-free; procedure, shortened: as §2
[41] = biological target: T1, Thymidine kinase, cytosolic (Homo sapiens, UniProt P04183); test: Inhibition of human cytosolic thymidine kinase 1
T1 sequence (P04183 whole entry): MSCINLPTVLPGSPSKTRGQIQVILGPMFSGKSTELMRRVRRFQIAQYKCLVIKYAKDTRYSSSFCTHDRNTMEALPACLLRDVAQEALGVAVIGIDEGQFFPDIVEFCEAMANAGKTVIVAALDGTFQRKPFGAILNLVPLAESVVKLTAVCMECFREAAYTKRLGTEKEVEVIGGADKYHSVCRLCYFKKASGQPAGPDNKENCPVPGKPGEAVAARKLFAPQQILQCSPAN
Procedure, shortened: (§6)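 Purified recombinant VZV TK (7.75 ng), HSV-1 TK (226 ng) or human cytosolic TK-1 (455 ng) in 50 mM Tris-HCl pH 8.0, 2.5 mM MgCl2, 10 mM DTT, 2.5 mM ATP, 1 mg/mL BSA, 10 mM NaF, with 1 µM final [CH3-3H]dThd substrate. Incubated 30 min at 37 °C with varied compound concentrations; the reaction was linear over this time. Product bound on DE-81 filters, washed, and counted by liquid scintillation. Result reported as IC50.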

[42] = Inhibition of HSV1 thymidine kinase; set-up: species or system Human alphaherpesvirus 1; procedure, shortened: as §6
[43] = Inhibition of Varicella zoster virus thymidine kinase; set-up: species or system Human alphaherpesvirus 3; procedure, shortened: as §6

Drug uptake (Blood [1]): 0.63 % ID/g
Stability (Plasma [2]): 40.6%
Stability [3]: 91.5%
Drug uptake (Kidney [4]): 1.1 %ID
Drug uptake (Stomach [5]): 1.1 %ID
Drug uptake (Blood [6]): 1.5 %ID
Drug uptake (Stomach [7]): 1.2 %ID
Drug uptake (Blood [8]): 4.8 %ID
Drug uptake (Intestine [9]): 44.3 %ID
logD [10]: 1.2
Drug uptake (Liver [11]): 24.7 %ID
Drug uptake (Mus musculus [12]): 34.8 %ID
Drug uptake (Mus musculus [13]): 11.8 %ID
Drug uptake (Mus musculus [14]): 11.9 %ID
Drug uptake (Mus musculus [15]): 1.4 %ID
Stability (Plasma [16]): 82%
Drug uptake (Lung [17]): 0.7 %ID
Drug uptake [18]: 76.6 %ID
Drug uptake (Muscle tissue [19]): 0.35 % ID/g
Ratio (Nucleic Acid [20]): 2
Drug uptake (Muscle tissue [21]): 0.25 % ID/g
Drug uptake (Liver [22]): 4.3 %ID
Drug uptake (Brain [23]): 0 %ID
Drug uptake (Heart [24]): 0.3 %ID
Drug uptake (Intestine [25]): 17.7 %ID
Drug uptake (Lung [26]): 0.2 %ID
Ratio (Nucleic Acid [27]): 1.02
Drug uptake (Blood [28]): 1.42 % ID/g
Drug uptake (Heart [29]): 0.1 %ID
Drug uptake (Femur [30]): 0.57 % ID/g
Drug uptake (Femur [31]): 1.25 % ID/g
Ratio (Nucleic Acid [32]): 1.34
Drug uptake (Kidney [33]): 20.1 %ID
Drug uptake (Blood [34]): 1.57 % ID/g
Drug uptake (Femur [35]): 0.66 % ID/g
Drug uptake (Mus musculus [36]): 1.1 %ID
Drug uptake (Brain [37]): 0 %ID
Ratio (Nucleic Acid [38]): 1.39
Drug uptake (Mus musculus [39]): 18.3 %ID
Stability (Plasma [40]): 94.7%
Compound: O=c1nc2oc(-c3ccc(OCC[18F])cc3)cc2cn1[C@H]1C[C@H](O)[C@@H](CO)O1

IC50 [41]: > 500 µM
IC50 [42]: > 500 µM
IC50 [43]: 4.1 µM
Compound: O=c1nc2oc(-c3ccc(OCCCCCCF)cc3)cc2cn1[C@H]1C[C@H](O)[C@@H](CO)O1
